Data taken from article PMC6447450 (Structure (London, England : 1993), 2019).
“Also recorded” adds a separate entry of the source.

Experiments:
[1] = system: Bfl-1, Mcl-1, Bcl-xL, Bcl-w, and Bcl-2; experiment: Yeast-surface display FACS binding to five Bcl-2 family paralogs; design: species or system human; conditions: for selectivity of Mcl-1 binders among Bcl-2 family paralogs (in words): Mcl-1 versus Bfl-1, Bcl-xL
Procedure, shortened: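 Myc-tagged human Mcl-1 (172-327), Bfl-1 (1-151), Bcl-2 (1-217), Bcl-w (1-164) and Bcl-xL (1-209) tested at 1000, 100, 10 and 1 nM on peptide-displaying yeast induced in galactose medium for 20-24 hr at 30 °C. Display detected with anti-HA and bound target with anti-c-myc (15 min, 4 °C), then APC anti-mouse and PE anti-rabbit (15 min, 4 °C, dark). Read-out: FACS median binding signal of expression-positive cells.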

[2] = target: T1, Bfl-1 (Homo sapiens, UniProt Q16548); experiment: Yeast-surface display FACS binding to Bfl-1
T1 sequence (Q16548 1-151): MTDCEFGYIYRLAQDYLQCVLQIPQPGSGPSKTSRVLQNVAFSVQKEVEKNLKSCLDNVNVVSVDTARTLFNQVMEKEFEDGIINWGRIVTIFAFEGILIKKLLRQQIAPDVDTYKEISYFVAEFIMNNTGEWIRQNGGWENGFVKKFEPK

[3] = target: Mcl-1 (Homo sapiens, UniProt Q07820); experiment: Yeast-surface display FACS binding to Mcl-1
Mcl-1, sequence (Q07820 172-327): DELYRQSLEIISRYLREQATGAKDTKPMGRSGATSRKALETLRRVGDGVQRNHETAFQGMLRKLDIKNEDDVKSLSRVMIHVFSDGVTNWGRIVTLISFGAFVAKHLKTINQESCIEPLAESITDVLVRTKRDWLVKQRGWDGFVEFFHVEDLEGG

-QWVREIAAGLRRAADDVNAQVER [FS2, reference compound]
selectivity for Bfl-1 ([1]; Bfl-1 versus Mcl-1, Bcl-xL, yeast-surface display): > 100 fold

-SYIDKIADLIDKVVEEINSKLE- [dF6]
binding to target Bfl-1 (in words) [2]: did not bind to their targets with high affinity; also recorded: did not bind tightly to Bfl-1

APKEKEVAETLRKIGEEINEALK- [dM1]
selectivity of Mcl-1 binders among Bcl-2 family paralogs (in words) ([1]; yeast-surface display): selective

APKEKEVARTLIKIGEEINEALK- [dM5]
selectivity of Mcl-1 binders among Bcl-2 family paralogs (in words) ([1]; yeast-surface display): selective

APYLEQVARTLLHIGMEINEALR- [dM6]
binding to target Mcl-1 (in words) [3]: did not bind to their targets with high affinity | binding to Bcl-2 family members (in words) ([1]; yeast-surface display FACS, Bfl-1, Mcl-1, Bcl-xL): not binding to any of the Bcl-2 family members we tested
